These results are taken from PMC4752335 (European journal of medicinal chemistry, 2015).

Data set [1] concerns the target T1, ovine COX-1 (Ovis aries, UniProt P05979).
T1 sequence (P05979 25-600): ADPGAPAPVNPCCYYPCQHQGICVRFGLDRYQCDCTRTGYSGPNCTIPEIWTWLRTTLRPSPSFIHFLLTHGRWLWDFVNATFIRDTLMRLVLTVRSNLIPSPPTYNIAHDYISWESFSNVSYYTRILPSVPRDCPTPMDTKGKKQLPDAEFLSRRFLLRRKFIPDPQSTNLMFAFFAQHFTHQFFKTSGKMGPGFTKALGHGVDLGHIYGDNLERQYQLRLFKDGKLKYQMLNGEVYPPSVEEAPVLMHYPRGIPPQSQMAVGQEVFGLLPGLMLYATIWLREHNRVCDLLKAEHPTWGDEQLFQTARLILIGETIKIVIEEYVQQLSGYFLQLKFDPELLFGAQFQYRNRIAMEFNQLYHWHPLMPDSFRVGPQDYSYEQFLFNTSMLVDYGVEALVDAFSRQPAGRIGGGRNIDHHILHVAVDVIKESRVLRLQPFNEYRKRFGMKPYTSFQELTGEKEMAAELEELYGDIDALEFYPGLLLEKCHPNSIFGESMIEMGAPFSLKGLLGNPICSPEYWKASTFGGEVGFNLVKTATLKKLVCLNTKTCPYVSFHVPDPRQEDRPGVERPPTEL
Nature of the data set: In vitro COX assay. The conditions noted are these: for increase in potency toward COX-1: compared to 10a; for decrease in potency toward COX-1: compared to 10r. The class given is biochemical.

The target of data set [2] is T2, rat brain FAAH (Rattus norvegicus, UniProt P97612).
T2 sequence (P97612 1-579): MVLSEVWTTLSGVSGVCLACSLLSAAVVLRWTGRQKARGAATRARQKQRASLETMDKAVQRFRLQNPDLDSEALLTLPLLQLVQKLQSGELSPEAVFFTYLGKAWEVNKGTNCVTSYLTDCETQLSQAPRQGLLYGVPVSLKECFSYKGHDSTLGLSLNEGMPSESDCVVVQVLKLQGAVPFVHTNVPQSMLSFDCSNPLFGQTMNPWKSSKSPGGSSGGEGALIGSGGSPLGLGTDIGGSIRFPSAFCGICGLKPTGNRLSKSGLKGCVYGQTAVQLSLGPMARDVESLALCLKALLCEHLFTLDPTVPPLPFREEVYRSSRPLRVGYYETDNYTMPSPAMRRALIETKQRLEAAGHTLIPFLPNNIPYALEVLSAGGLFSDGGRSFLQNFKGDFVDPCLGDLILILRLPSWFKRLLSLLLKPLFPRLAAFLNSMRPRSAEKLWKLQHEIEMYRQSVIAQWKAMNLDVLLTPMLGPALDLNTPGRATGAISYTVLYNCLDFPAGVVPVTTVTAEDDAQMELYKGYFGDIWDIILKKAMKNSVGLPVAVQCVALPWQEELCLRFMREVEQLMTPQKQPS
Nature of the data set: In vitro rat FAAH radiometric assay. The data set is classed as biochemical.

For data set [3], the system named is FAAH and COX. The conditions noted are these: mice; cited from earlier work.
Data set [4] concerns panel of >90 biologically relevant receptors, enzymes and ion channels. The conditions noted are these: cited from earlier work.
The subject of data set [5] is mouse models of IBD. The conditions noted are these: cited from earlier work.
Data set [6] has as its target T3, human recombinant COX-2 (Homo sapiens, UniProt P35354).
T3 sequence (P35354 18-604): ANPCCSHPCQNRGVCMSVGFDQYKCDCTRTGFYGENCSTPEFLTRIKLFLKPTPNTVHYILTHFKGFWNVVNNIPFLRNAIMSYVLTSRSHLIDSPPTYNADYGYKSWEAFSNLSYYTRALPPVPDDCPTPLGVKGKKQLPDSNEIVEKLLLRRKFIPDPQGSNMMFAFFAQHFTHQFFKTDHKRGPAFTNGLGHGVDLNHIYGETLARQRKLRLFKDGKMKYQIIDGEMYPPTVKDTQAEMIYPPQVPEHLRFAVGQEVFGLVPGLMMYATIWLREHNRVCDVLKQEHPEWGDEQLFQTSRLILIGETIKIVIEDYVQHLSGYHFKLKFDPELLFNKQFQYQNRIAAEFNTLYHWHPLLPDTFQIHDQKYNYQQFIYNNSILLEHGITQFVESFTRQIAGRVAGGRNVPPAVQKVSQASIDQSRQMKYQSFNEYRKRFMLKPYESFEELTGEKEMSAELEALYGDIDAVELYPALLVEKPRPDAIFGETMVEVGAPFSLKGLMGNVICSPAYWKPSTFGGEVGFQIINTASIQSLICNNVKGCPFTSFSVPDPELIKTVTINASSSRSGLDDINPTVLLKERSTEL
Nature of the data set: In vitro COX assay. The data set is classed as biochemical. The conditions noted are these: compared to 10r.

The subject of data set [7] is panel of >90 biologically relevant receptors, enzymes and ion channels. Nature of the data set: Off-target panel of >90 biologically relevant targets. The conditions noted are these: Table S1.
In data set [8] the test system is COX products (6-keto-PGF1α, TXB2) and FAAH substrate OEA in plasma. The data set is classed as in vivo. As to conditions: mice, 1 mg/kg intravenous, 1 h, vs vehicle. The essentials:
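Mice, randomised in groups of 6 and handled blind, were decapitated under anaesthesia 1 h after a 1 mg/kg intravenous dose. Heparinised cardiac blood (0.3 mL) was spun at 2000×g for 30 min to give plasma. OEA was extracted with cold acetone containing [²H₄]-OEA and quantified by LC/MS (MRM) against a 1 nM–10 µM calibration curve. 6-keto-PGF1α and […] were measured by ELISA kit. Values are mean ± s.e.m. (n=6), compared with vehicle by two-tailed Student's t test.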

For `CC(C(=O)O)c1ccc(-c2cccc(OC(=O)NC3CCC3)c2)c(F)c1` (racemic) [Compound 10c, (±)-2-[4-[3-(cyclobutylcarbamoyloxy)phenyl]-3-fluoro-phenyl]propanoic acid], the “increase in potency toward COX-1” value in data set [1] was 10 fold. Further, the “loss in potency against FAAH” value in data set [2] (compared to 10a) is given as 10 fold.

Turning to `CC(C(=O)O)c1ccc(-c2cccc(OC(=O)NCC3CCCCC3)c2)c(F)c1` (racemic) [Compound 10e, (±)-2-[4-[3-(cyclohexylmethylcarbamoyloxy)phenyl]-3-fluoro-phenyl]propanoic acid], the “increase in potency toward COX-1” value in data set [1] is given as 10 fold. Also, the “increase in potency toward FAAH” value in data set [2] (compared to 10a) stood at 23 fold.

Consider `CC(C(=O)O)c1ccc(-c2cccc(OC(=O)NCCC3CCCCC3)c2)c(F)c1` (racemic) [Compound 10f, (±)-2-[4-[3-(2-cyclohexylethylcarbamoyloxy)phenyl]-3-fluoro-phenyl]propanoic acid], for which the “increase in potency toward COX-1” value in data set [1] is 50 fold. In data set [2] (compared to 10a), the “increase in potency toward FAAH” value was 400 fold.

`CC(C(=O)O)c1ccc(-c2cccc(OC(=O)NCc3ccccc3)c2)c(F)c1` (racemic) [Compound 10j, (±)-2-[4-[3-(benzylcarbamoyloxy)phenyl]-3-fluoro-phenyl]propanoic acid]: the “increase in potency toward FAAH” value in data set [2] (compared to 10i) is listed as 10 fold.

Take `CCCCCCNC(=O)Oc1cccc(-c2ccc(C(C)C(=O)O)cc2F)c1` (racemic) [Compound 10r, (±)-2-[3-fluoro-4-[3-(hexylcarbamoyloxy)phenyl]phenyl]propanoic acid]: the “engagement of intended targets after oral administration” value in data set [3] was “effectively engages its intended targets”. In addition, the “off-target activities on a panel of >90 biologically relevant targets” value in data set [4] is “no off-target activities”. In data set [5], the “anti-inflammatory effects in mouse models of IBD” value is on record as “profound anti-inflammatory effects”. In addition, in data set [5] (mouse), the COX-dependent gastric toxicity result is reported as “without causing COX-dependent gastric toxicity”.

`CCCCCCNC(=O)Oc1cccc(-c2ccc(C(C)CO)cc2F)c1` (racemic) [Compound 12, (±)-[3-[2-fluoro-4-(2-hydroxy-1-methyl-ethyl)phenyl]phenyl] N-hexylcarbamate]: in data set [1], the “decrease in potency toward COX-1” value was 100 fold. Also, the “increase in potency toward FAAH” value in data set [2] (compared to 10r) is reported as 10 fold.

Consider `CCCCCCNC(=O)Oc1ccccc1-c1ccc(C(C)C(=O)O)cc1F` (racemic) [Compound 15a, (±)-2-[3-fluoro-4-[2-(hexylcarbamoyloxy)phenyl]phenyl]propanoic acid], for which the “decrease in potency toward COX-1” value in data set [1] was 60 fold. Further, in data set [2] (compared to 10r), the “decrease in potency toward FAAH” value is 70 fold.

As to `CCCCCCNC(=O)Oc1cccc(-c2ccc(C(C)C(=O)O)cc2C(F)(F)F)c1` (racemic) [Compound 29c, (±)-2-[4-[3-(hexylcarbamoyloxy)phenyl]-3-(trifluoromethyl)phenyl]propanoic acid], in data set [6], the “increase in potency toward COX-2” value came to 2 fold. For the same molecule, the “increase in potency toward FAAH” value in data set [2] (compared to 10r) came out at 6 fold.

With `CCCCCCNC(=O)Oc1cccc(-c2ccc(C(C)C(=O)O)cc2)c1` (racemic) [Compound 29e, (±)-2-[4-[3-(hexylcarbamoyloxy)phenyl]phenyl]propanoic acid], the “increase in potency toward FAAH” value in data set [2] (compared to 10r) was determined as 10 fold.

In the case of `CCCCCCNC(=O)Oc1cccc(-c2ccc([C@H](C)C(=O)O)cc2F)c1` [(+)-10r, (+)-2-[3-fluoro-4-[3-(hexylcarbamoyloxy)phenyl]phenyl]propanoic acid], the “off-target activities on a panel of >90 biologically relevant receptors, enzymes (including NAAA) and ion channels” value in data set [7] is given as “no off-target activities”. Also, in data set [8], the “plasma level of 6-keto-PGF1α (stable metabolite of prostacyclin)” value is “lowered”, the “plasma level of TXB2 (stable metabolite of TXA2)” value was “lowered” and the “plasma level of the FAAH substrate OEA” value is recorded as “increased”.

For `CCCCCCNC(=O)Oc1cccc(-c2ccc(CC(=O)O)cc2F)c1` [Compound 18b, 2-[3-fluoro-4-[3-(hexylcarbamoyloxy)phenyl]phenyl]acetic acid], the “decrease in potency toward COX-1” value in data set [1] came to 180 fold. In data set [2] (compared to 10r), the “decrease in potency toward FAAH” value stood at 2 fold.

Turning to `CCCCCCNC(=O)Oc1cccc(-c2ccc(C(=O)O)cc2F)c1` [Compound 21c, 3-fluoro-4-[3-(hexylcarbamoyloxy)phenyl]benzoic acid], the “decrease in potency toward FAAH” value in data set [2] (compared to 10r) turned out to be 3 fold.
